ChEMBL document CHEMBL4431316, “New 6-Aminoquinoxaline Derivatives with Neuroprotective Effect on Dopaminergic Neurons in Cellular and Animal Parkinson Disease Models” (J Med Chem, 2016)
Active and inactive are the calls of the source. The rule behind the calls is not given here.

Assays:
Mus musculus [1] = assay: Neuroprotective activity against MPTP-induced C57BL/6 mouse DA neuron toxicity model assessed as restoration of striatal HVA level at 25 mg/kg/day, po bid pretreated for 3 days followed by MPTP challenge and further administration of compound up to day 11 by HPLC method (reference value: 53 +/- 3%); type: functional
Rattus norvegicus [2] = organism: Rattus norvegicus; assay: Antioxidant activity in Sprague-Dawley rat DA neuron assessed as reduction in ferrous iron-mediated neuron death at 5 uM; type: functional
Method in brief: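 Midbrain cultures with DA cell death driven by a Fenton-type reaction, ferrous iron reacting with molecular oxygen in the medium (chronic oxidative stress). Test compound 1-10 µM; desferrioxamine 10 µM as positive control. Readout is DA neuron (TH+) survival. P < 0.05 vs control cultures.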

Rattus norvegicus [3] = organism: Rattus norvegicus; assay: Neuroprotective activity in Sprague-Dawley rat DA neuron death PD model assessed as increase in [2,5,6-3H]DA uptake at 10 to 50 uM after 10 days by liquid scintillation counting spectrometric analysis; type: functional
Method in brief: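 Midbrain cultures in which DA neurons die spontaneously and selectively. Treated with test compound (10-50 µM) or dbcAMP (1 mM, reference) up to 10 DIV. Tritium-labeled DA uptake quantified as a marker of DA cell function and differentiation. Uptake rate per TH+ neuron also derived. *P < 0.05 vs control.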

Astrocyte [4] = assay: Neuroprotective activity in Sprague-Dawley rat astrocytes assessed as effect on vimentin positive cell density and morphology at 50 uM by fluorescence microscopic method; type: functional, cell-based
Method in brief: (§1)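 Midbrain cultures labelled for vimentin, a glial marker. Density and morphology of glial cells scored semi-quantitatively by fluorescence microscopy. Compounds tested at 10 and 50 µM, one at 100 µM; dbcAMP as reference.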

Mus musculus [5] = assay: Neuroprotective activity against MPTP-induced C57BL/6 mouse DA neuron toxicity model assessed as restoration of striatal HVA level at 50 mg/kg/day, po bid pretreated for 3 days followed by MPTP challenge and further administration of compound up to day 11 by HPLC method; type: functional, organism-based
[6] = Neuroprotective activity in Sprague-Dawley rat DA neuron death PD model assessed as survival of Th immunopositive cells at 50 uM after 10 days by immunofluorescence assay; type: functional; details: 240 h, read-out: Survival
Method in brief: (§2)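 Midbrain cultures in which DA neurons die spontaneously and selectively through a mechanism involving immature astrocytes and calcium dyshomeostasis. Compounds were present for 10 days in vitro, screened at 50 µM (100 µM for one analog) and retested at 10 µM. dbcAMP 1 mM served as reference. Surviving TH+ neurons were counted and expressed as % of corresponding untreated control cultures.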

[7] = Neuroprotective activity in Sprague-Dawley rat DA neuron death PD model assessed as survival of Th immunopositive cells at 10 uM after 10 days by immunofluorescence assay relative to control; type: functional; details: 240 h, read-out: Survival; method in brief: as §2
Astrocyte [8] = assay: Neuroprotective activity in Sprague-Dawley rat astrocytes assessed as effect on vimentin positive cell density and morphology at 10 uM by fluorescence microscopic method; type: functional, cell-based; method in brief: as §1
Rattus norvegicus [9] = organism: Rattus norvegicus; assay: Neuroprotective activity in Sprague-Dawley rat DA neuron death PD model assessed as inhibition of calcium mobilization at 50 uM after 10 days in presence of L-type voltage gated calcium channel blocker nifedipine; type: functional
Rattus norvegicus [10] = organism: Rattus norvegicus; assay: Neuroprotective activity in Sprague-Dawley rat DA neuron death PD model assessed as survival of Th immunopositive cells at 50 uM after 10 days in presence of anti-GDNF antibody by immunofluorescence assay; type: functional
Mus musculus [11] = assay: Neuroprotective activity against MPTP-induced C57BL/6 mouse DA neuron toxicity model assessed as restoration of striatal DA level at 25 mg/kg/day, po bid pretreated for 3 days followed by MPTP challenge and further administration of compound up to day 11 by HPLC method (reference value: 28 +/- 2%); type: functional
Mus musculus [12] = assay: Neuroprotective activity against MPTP-induced C57BL/6 mouse DA neuron toxicity model assessed as decrease in striatal DOPAC level at 50 mg/kg/day, po bid pretreated for 3 days followed by MPTP challenge and further administration of compound up to day 11 by HPLC method; type: functional, organism-based
Rattus norvegicus [13] = organism: Rattus norvegicus; assay: Neuritogenic activity in Sprague-Dawley rat DA neuron death PD model assessed as development of neurite network in Th immunopositive cells at 10 to 50 uM after 10 days by microscopic analysis relative to control; type: functional, cell-based
Method in brief: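 Midbrain cultures treated or not with test compound (10-50 µM) for 10 DIV, then immunostained for TH. Neuritic network of TH+ neurons examined microscopically against control neurons. DbcAMP 1 mM as reference protective molecule.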

[14] = biological target: T1, Amine oxidase [flavin-containing] B (Rattus norvegicus, UniProt P19643); assay: Inhibition of rat mitochondrial MAO-B using DAB as substrate incubated for 30 mins by HPLC analysis
T1 sequence (P19643 whole entry): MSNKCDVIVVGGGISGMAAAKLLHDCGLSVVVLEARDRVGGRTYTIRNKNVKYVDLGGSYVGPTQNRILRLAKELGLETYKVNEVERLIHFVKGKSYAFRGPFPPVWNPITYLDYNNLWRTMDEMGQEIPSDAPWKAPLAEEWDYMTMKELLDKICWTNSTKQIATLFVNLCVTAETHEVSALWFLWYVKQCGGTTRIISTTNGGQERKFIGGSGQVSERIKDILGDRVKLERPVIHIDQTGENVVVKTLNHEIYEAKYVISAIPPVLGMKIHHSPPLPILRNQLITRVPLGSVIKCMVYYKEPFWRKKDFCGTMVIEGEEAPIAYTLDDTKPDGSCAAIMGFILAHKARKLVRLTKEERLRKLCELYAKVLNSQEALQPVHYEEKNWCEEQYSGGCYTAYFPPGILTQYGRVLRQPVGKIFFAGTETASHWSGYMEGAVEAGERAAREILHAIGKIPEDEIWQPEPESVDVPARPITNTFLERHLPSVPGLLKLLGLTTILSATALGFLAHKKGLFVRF

Mus musculus [15] = assay: (§3) Neuroprotective activity against MPTP-induced C57BL/6 mouse SN DA neuron toxicity model assessed as survival of Th immunopositive cells at 25 mg/kg/day, po bid pretreated for 3 days followed by MPTP challenge and further administration of compound up to day 11 by immunohistochemical analysis (reference value: 61 +/- 5%); type: functional; details: C57BL/6, po
Method in brief: (§4)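 C57BL/6 mice given sub-chronic MPTP treatment. Test agent given per os twice daily (2x25 or 2x50 mg/kg/day) for 11 days. TH+ neurons counted in one hemisphere per mouse. Expressed as % of vehicle-treated mice, mean ± SEM, n=9-12.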

Mus musculus [16] = assay: as §3, with “50” for “25”, “relative to control” for “(reference value: 61 +/- 5%)”; type: functional; details: C57BL/6, po; method in brief: as §4
Rattus norvegicus [17] = organism: Rattus norvegicus; assay: Neuroprotective activity in Sprague-Dawley rat DA neuron death PD model assessed as survival of Th immunopositive cells treated at 10 to 50 uM in presence of GDNF for 10 days followed by deprivation of GDNF for next 5 days by immunofluorescence assay; type: functional
Method in brief: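 Midbrain cultures kept with GDNF (20 ng/ml) for 10 days, then deprived of GDNF from 11 to 15 DIV, with test compound 10-50 µM. TH+ neurons counted and compared with cultures kept on GDNF to 15 DIV. P < 0.05 vs GDNF-treated and vs GDNF-deprived cultures.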

Astrocyte [18] = assay: Neuroprotective activity in Sprague-Dawley rat astrocytes assessed as [methyl-3H]thymidine incorporation at 10 to 50 uM after 8 days by liquid scintillation counting assay relative to control; type: functional
Method in brief: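 Glial proliferation in midbrain cultures measured as [methyl-3H]-thymidine incorporation at 8 DIV, with test compound 10-50 µM. DbcAMP 1 mM as positive control. Expressed as % of control.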

Mus musculus [19] = assay: Neuroprotective activity against MPTP-induced C57BL/6 mouse DA neuron toxicity model assessed as reduction of striatal DA turnover at 25 mg/kg/day, po bid pretreated for 3 days followed by MPTP challenge and further administration of compound up to day 11 by HPLC method; type: functional; set-up: scale not given: the % may be the effect or the level left
Mus musculus [20] = assay: Neuroprotective activity against MPTP-induced C57BL/6 mouse DA neuron toxicity model assessed as restoration of striatal DA level at 50 mg/kg/day, po bid pretreated for 3 days followed by MPTP challenge and further administration of compound up to day 11 by HPLC method; type: functional, organism-based
Rattus norvegicus [21] = organism: Rattus norvegicus; assay: Neuroprotective activity in Sprague-Dawley rat DA neuron death PD model assessed as inhibition of calcium mobilization at 50 uM after 10 days in presence of RyR channel blocker dantrolene; type: functional

Nc1ccc2ncc(-c3ccccc3)nc2c1
Activity (Mus musculus [1]): 64%
Activity (Rattus norvegicus [2]): Active
Activity (Rattus norvegicus [3]): Active
Activity (Astrocyte [4]): inactive
Activity (Mus musculus [5]): Active
viability at 50 µM [6]: 226%
viability at 10 µM [7]: 152%
Activity (Astrocyte [8]): inactive
inhibition (Rattus norvegicus [9]): Active
Activity (Rattus norvegicus [10]): Active
Activity (Mus musculus [11]): 39%
Activity (Mus musculus [12]): Active
Activity (Rattus norvegicus [13]): Active
IC50 [14]: 513 µM
survival at 25 mg/kg/day (Mus musculus [15]): 78%
survival at 50 mg/kg/day (Mus musculus [16]): 91%
Activity (Rattus norvegicus [17]): Active
Activity (Astrocyte [18]): 93.8%
Activity (Mus musculus [19]): 36%
Activity (Mus musculus [20]): Active
inhibition (Rattus norvegicus [21]): inactive
